Key:
Settings in all cases: stereoisomer not certain
OR2D3 (Homo sapiens) = OR2D3 (Homo sapiens) (UniProt Q8NGH3)
Procedure, shortened: (§1)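 Assay methods differ from source to source, frequently being transient luciferase assays in mammalian cell lines. For each receptor–molecule pair, the label responsive (active) applies when the original authors judged the measured signal statistically different from baseline, and non-responsive (inactive) applies otherwise.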

OR2F1 (Homo sapiens) = OR2F1 (Homo sapiens) (UniProt Q13607)
Chain of OR2F1 (Homo sapiens) (Q13607 whole entry): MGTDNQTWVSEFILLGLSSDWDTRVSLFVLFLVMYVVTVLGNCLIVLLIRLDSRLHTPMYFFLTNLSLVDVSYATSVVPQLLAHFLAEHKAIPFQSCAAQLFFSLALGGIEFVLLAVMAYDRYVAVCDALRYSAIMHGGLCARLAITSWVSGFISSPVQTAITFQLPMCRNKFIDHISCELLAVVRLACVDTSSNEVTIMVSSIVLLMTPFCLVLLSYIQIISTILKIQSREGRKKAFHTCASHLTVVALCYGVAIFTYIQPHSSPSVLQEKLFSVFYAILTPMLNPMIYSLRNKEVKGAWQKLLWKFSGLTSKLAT
Procedure, shortened: as §1

OR2F2 (Homo sapiens) = OR2F2 (Homo sapiens) (UniProt O95006)
Chain of OR2F2 (Homo sapiens) (O95006 whole entry): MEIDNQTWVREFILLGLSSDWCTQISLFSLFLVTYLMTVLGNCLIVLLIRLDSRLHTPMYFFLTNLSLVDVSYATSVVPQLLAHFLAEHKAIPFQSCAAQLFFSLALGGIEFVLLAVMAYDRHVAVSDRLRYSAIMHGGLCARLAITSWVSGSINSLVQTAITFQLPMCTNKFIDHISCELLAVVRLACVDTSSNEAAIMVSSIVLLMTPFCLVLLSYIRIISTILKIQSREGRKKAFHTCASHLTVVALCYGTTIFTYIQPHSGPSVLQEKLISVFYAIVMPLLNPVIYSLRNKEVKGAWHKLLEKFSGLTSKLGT
Procedure, shortened: as §1

OR2G2 (Homo sapiens) = target: T1, OR2G2 (Homo sapiens) (UniProt Q8NGZ5)
T1 sequence (whole entry): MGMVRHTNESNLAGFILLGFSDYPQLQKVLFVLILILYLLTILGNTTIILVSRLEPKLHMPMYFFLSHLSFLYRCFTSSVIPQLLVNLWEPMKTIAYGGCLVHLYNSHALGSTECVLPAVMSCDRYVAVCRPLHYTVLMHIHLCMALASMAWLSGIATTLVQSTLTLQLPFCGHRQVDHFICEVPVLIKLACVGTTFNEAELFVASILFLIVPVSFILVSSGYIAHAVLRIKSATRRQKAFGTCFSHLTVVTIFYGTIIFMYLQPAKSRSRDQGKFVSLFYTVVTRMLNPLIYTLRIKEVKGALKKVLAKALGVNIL
Procedure, shortened: as §1

OR2G3 (Homo sapiens) = OR2G3 (Homo sapiens) (UniProt Q8NGZ4)
Chain of OR2G3 (Homo sapiens) (Q8NGZ4 whole entry): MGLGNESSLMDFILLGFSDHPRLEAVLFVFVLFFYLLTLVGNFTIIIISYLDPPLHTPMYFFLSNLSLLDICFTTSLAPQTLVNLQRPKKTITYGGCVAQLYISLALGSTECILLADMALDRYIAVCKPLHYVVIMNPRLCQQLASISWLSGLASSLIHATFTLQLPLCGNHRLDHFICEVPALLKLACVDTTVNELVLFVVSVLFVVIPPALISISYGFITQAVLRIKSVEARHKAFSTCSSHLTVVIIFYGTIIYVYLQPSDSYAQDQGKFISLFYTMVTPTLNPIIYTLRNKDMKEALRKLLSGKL
Procedure, shortened: as §1

OR2G6 (Homo sapiens) = OR2G6 (Homo sapiens) (UniProt Q5TZ20)
Chain of OR2G6 (Homo sapiens) (Q5TZ20 whole entry): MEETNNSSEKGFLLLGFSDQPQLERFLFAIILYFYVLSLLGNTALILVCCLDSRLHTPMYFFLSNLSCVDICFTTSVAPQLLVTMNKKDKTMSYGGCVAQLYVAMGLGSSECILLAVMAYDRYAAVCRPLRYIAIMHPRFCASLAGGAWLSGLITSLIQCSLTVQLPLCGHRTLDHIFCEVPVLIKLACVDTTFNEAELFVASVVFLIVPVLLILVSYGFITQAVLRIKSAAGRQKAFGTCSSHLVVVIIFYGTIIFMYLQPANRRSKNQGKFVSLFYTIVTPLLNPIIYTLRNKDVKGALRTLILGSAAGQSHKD
Procedure, shortened: as §1

OR2D2 S148P I163T M202T = system: OR2D2 S148P I163T M202T
Procedure, shortened: as §1

OR2D3 R155W = system: OR2D3 R155W
Chain of OR2D3 R155W (as listed by the source, stated change not applied): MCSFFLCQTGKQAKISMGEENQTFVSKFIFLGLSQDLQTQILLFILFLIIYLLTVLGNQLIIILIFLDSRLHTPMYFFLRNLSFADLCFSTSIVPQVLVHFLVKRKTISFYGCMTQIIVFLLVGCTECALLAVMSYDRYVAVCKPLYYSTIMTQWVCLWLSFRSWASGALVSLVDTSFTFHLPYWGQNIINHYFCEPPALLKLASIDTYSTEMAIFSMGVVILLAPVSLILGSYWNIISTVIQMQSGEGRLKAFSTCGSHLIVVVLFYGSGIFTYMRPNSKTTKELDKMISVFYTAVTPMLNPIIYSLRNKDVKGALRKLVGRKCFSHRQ
Procedure, shortened: as §1

OR2G2 L167P R236G = system: OR2G2 L167P R236G
Procedure, shortened: as §1

OR2G3 I289V = system: OR2G3 I289V
Chain of OR2G3 I289V (as listed by the source, stated change not applied): as the sequence (Q8NGZ4 whole entry) above, with I289V counted along it
Procedure, shortened: as §1

Measured: odorant receptor agonist call

Chain of OR2D3 (Homo sapiens) (Q8NGH3 whole entry): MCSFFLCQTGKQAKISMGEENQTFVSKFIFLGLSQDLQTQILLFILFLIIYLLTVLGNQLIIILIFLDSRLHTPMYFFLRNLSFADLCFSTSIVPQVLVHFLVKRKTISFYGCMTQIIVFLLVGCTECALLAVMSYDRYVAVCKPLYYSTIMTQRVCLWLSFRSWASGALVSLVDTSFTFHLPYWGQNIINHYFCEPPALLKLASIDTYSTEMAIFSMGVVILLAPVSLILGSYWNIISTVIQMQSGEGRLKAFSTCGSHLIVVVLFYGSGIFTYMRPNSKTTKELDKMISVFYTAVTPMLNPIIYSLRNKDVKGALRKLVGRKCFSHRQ

Cc1c([N+](=O)[O-])c(C)c([N+](=O)[O-])c(C(C)(C)C)c1[N+](=O)[O-]
inactive: OR2D3 (Homo sapiens) | OR2F1 (Homo sapiens) | OR2F2 (Homo sapiens) | OR2G2 (Homo sapiens) | OR2G3 (Homo sapiens) | OR2G6 (Homo sapiens)

O=Cc1ccccc1
inactive: OR2G2 (Homo sapiens)

C=CCc1ccc(OC)cc1
inactive: OR2G2 (Homo sapiens)

C=CCOC(=O)Cc1ccccc1
inactive: OR2D2 S148P I163T M202T | OR2D3 (Homo sapiens) | OR2D3 R155W | OR2F1 (Homo sapiens) | OR2F2 (Homo sapiens) | OR2G2 (Homo sapiens) | OR2G2 L167P R236G | OR2G3 (Homo sapiens) | OR2G3 I289V | OR2G6 (Homo sapiens)
